Bioassay records (PubChem)
An excerpt weighted towards active compounds, which were near 3.3% of everything screened.
ATG4B inhibitor – ATG4B (human) cysteine protease inhibition; Q9Y4P1; ATG4B cleavage of LC3-PLA2, NBD-HPC fluorescence, 1 h; inhibition, % at 8.33 µM; 340,000 compounds, 0.51% hits; in the data active means inhibition above about 40%
Arr AP2 block – human beta-arrestin and AP2 interaction inhibition; FITC-arrestin peptide / GST-AP2 beads, flow cytometry; AP2 beta2 appendage carries R879A mutation; inhibition, % at 10 µM; 340,000 compounds, 0.31% hits; AID 504490;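 active means inhibition above a set limit, near 3 SD of compounds lacking own fluorescence, cut at about 54% in these data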;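 further: plate controls were DMSO wells for no effect and 5 µM unlabelled arrestin peptide for full effect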
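Material – GST-tagged AP2 beta2-adaptin appendage (R879A) on 4 µm glutathione beads · Probe or stimulus – fluorescein-tagged arrestin peptide at 50 nM final · Timing – 12 min plus 1 h, RT · Detection – bead flow cytometry, FITC channel · Read-out basis – inhibition as reduced fluorescein signal on beads, percent · Medium – PBS plus Tween 20 (0.05%) and BSA (0.1%)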
ABCB6 inh 2 – human ABCB6 transporter inhibition | Q9NP58 | K562-ABCB6 porphyrin accumulation, flow cytometry, 1 h; stronger effect = lower value | fluorescence ratio to DMSO, % at 10 µM | 360,000 compounds, 0.19% hits | AID 602162;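 active means fluorescence ratio to DMSO below 75%, the collection mean minus 3 SD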;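 further: signal is porphyrin accumulated inside mitochondria; 100% equals median channel fluorescence of DMSO control wells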
Myeloid diff 2 – promotes myeloid progenitor differentiation; 360,000 compounds, 1% hits; ER-HoxA9 myeloid progenitors, lysozyme-GFP differentiation, flow cytometry; AID 624256; calls only at 10 µM;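 active means normalized GFP-positive differentiation at or above the plate's own cutoff, the solvent-only control mean plus 3 SD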;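 further: cells exposed to compound for four days before flow analysis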
NRP1-CendR mod – alters CendR peptide binding to human NRP-1; AID 602438; FAM-RPARPAR peptide binding to NRP-1, fluorescence polarization; inhibition, % at 25 µM; 360,000 compounds, 0.85% hits;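 active means inhibition or corrected inhibition above about 18%, plus a signal ratio from 0.5 to 1.5, limit read from the data, passing the limit was not always enough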
Exocytosis inh – lytic granule exocytosis inhibition; inhibition, % at 10 µM; 360,000 compounds, 0.66% hits; AID 651702; TALL-104 LAMP-1 surface exposure, flow cytometry; cells stimulated with thapsigargin and PMA;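 active means inhibition above about 55%, limit read from the data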
* hit, by the source's call; i = inactive; nt = no result given; + = active, no number; ! = repeats disagree.

SMILES	ATG4B inhibitor	Arr AP2 block	ABCB6 inh 2	Myeloid diff 2	NRP1-CendR mod	Exocytosis inh
Cc1cc(N2CCCC2=O)ccc1S(=O)(=O)NC1CCCCC1	-1	2	81	i	21*	6
O=C(Nc1ccccc1-c1nc2ccccc2[nH]1)c1ccc(N2C(=O)CCC2=O)cc1	-24	-2	146	+	-149	7
CC(C)C1CC(CCN2CCCCC2)(c2ccccc2)CCO1 (stereo unspecified)	-5	15	102	i	18	-2
CCn1cnc2c1c(=O)n(CC(=O)OC(C)C(N)=O)c(=O)n2Cc1ccccc1 (stereo unspecified)	4	-9	99	i	16	-13
CC(C)(C)NC(=O)C1CC1(c1ccccc1)c1ccccc1 (stereo unspecified)	-8	-1	93	i	-12	-1
O=C(Cn1c(-c2ccccc2Cl)nc2ccccc21)Nc1cccc(Cl)c1	-5	2	106	i	21*	-7
c1ccc(OCCCN2CCCC2)cc1	-3	1	96	i	23*	4
O=[N+]([O-])c1ccc(N/N=C\c2cccn2-c2ccccc2)nc1	1	15	163	i	-51	57*
COc1ccc(-c2csc(NC(=O)C3CC(=O)N(Cc4ccco4)C3)n2)cc1 (stereo unspecified)	-17	3	100	i	7	-7
CN(C)c1ccc(C(=O)OCc2cc(=O)n3ccsc3n2)cc1	-5	-7	96	i	23*	-4
O=c1[nH]c(-c2ccc(F)cc2)nc2c1sc(=S)n2-c1ccccc1	-3	40	98	i	-16	-1
O=C(NNC(=O)c1ccco1)c1cccc([N+](=O)[O-])c1	3	-3	92	i	-2	-3
O=C(NC12CC3CC(CC(C3)C1)C2)c1ccc(N2CCNCC2)c([N+](=O)[O-])c1	-1	-13	88	+	-2	18
Cc1nn(Cc2cccc(C(=O)Nc3ccn(Cc4ccccc4)n3)c2)c(C)c1[N+](=O)[O-]	11	10	96	+	-6	1
O=C(CSc1nncs1)NC1CCCCCCC1	-4	22	98	i	-6	0
COc1ccc([C@H]2/C=C\CN(C(=O)C3CC3)[C@@H](C)C(=O)N2Cc2ccc(F)cc2)cc1	-6	23	94	i	33*	7
CCN1Cc2c(/C=C/c3ccccc3)nc3ccc(OC)cc3c2N(c2cccc(Cl)c2)C1	-3	8	151	+	-23	65*
Cc1ccc(C)c(NC(=S)NNc2ccc(F)cc2F)c1	1	29	105	i	12	84*
S=C(NCCSCc1ccc(Cl)cc1Cl)Nc1ccccc1	35	0	90	i	-3	4
COc1ccc(S(=O)(=O)N/N=C\c2ccc3c(c2)OCO3)c(OC)c1	2	0	96	i	30*	-1
Cc1ccc(-c2oc3ccccc3c(=O)c2OCC(=O)O)cc1	-6	-6	101	i	19*	0
Cc1ccc(N2CC(C(=O)OCC(=O)Nc3cc(C)on3)CC2=O)c(C)c1 (stereo unspecified)	-4	12	98	+	13	-1
Cc1ccccc1NC(=S)Nc1cccc2cnccc12	-5	2	96	i	2	-1
CCOC(=O)CNC(=O)CSc1nccn1Cc1ccco1	2	3	95	i	-8	-2
O=c1c2ccccc2nc(-c2cccs2)n1-c1ccc2ccccc2c1	6	-9	96	i	-3	-10
N#C/C(=C/c1ccc(N2CCOCC2)o1)c1ccc(Cl)cc1	-8	-3	226	i	132	82*
CCOc1ccc2[nH]cc(C(=O)NCc3ccc(F)cc3)c(=O)c2c1	-10	11	100	i	39*	0
C[C@@H]1CN([C@@H](C)CO)C(=O)CCCn2nncc2CO[C@H]1CN(C)C(=O)Nc1cccc(Oc2ccccn2)c1	nt	nt	99	i	14	-6
O=C(Nc1cccc(S(=O)(=O)NC2=NCCC2)c1)c1cn(-c2ccccc2)nc1-c1ccc(F)cc1	-10	-6	93	i	4	10
Cc1cc(Br)ccc1SCC(=O)OCC(=O)NC1CC1	-3	-3	143	+	-7	0
